According to ChEMBL document CHEMBL3861973, “Caldoramide, a Modified Pentapeptide from the Marine Cyanobacterium Caldora penicillata” (J Nat Prod, 2016):

How the values were obtained:
[1] = Cytotoxicity against human HIF1alpha and HIF2alpha deficit HCT116 cells assessed as reduction of cell viability measured after 48 hrs by ATPlite 1step luminescence assay relative to parental HCT116 cells; assay type: functional; details: HCT-116, 48 h
HCT-116 [2] = test: Selectivity ratio of IC50 for human HIF1alpha and HIF2alpha deficit HCT116 cells to IC50 for human HCT116 cells; assay type: functional
HCT-116 [3] = test: Selectivity ratio of IC50 for oncogenic KRAS knockout human HCT116 cells to IC50 for human HCT116 cells; assay type: functional
[4] = Cytotoxicity against oncogenic KRAS knockout human HCT116 cells expressing wild type KRAS assessed as reduction in cell viability measured after 48 hrs by ATPlite 1step luminescence assay; assay type: functional, cell-based; details: HCT-116, 48 h
[5] = Cytotoxicity against oncogenic KRAS knockout human HCT116 cells expressing wild type KRAS assessed as reduction in cell viability measured after 48 hrs by ATPlite 1step luminescence assay relative to parental HCT116 cells; assay type: functional; details: HCT-116, 48 h
[6] = Cytotoxicity against human HCT116 cells assessed as reduction in cell viability measured after 48 hrs by ATPlite 1step luminescence assay; assay type: functional, cell-based; details: HCT-116, 48 h
[7] = Cytotoxicity against human HIF1alpha and HIF2alpha deficit HCT116 cells assessed as reduction in cell viability measured after 48 hrs by ATPlite 1step luminescence assay; assay type: functional, cell-based; details: HCT-116, 48 h
[8] = Cytotoxicity against human HCT116 cells assessed as reduction in cell viability measured after 48 hrs by MTT assay; assay type: functional, cell-based; details: HCT-116, 48 h
Method in brief: (§1)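 Parental HCT116, HIF-1α/HIF-2α double-knockout and oncogenic-KRAS-knockout (wild-type KRAS) isogenic lines grown in DMEM + 10% FBS, 37 °C, 5% CO2. Seeded at 10,000 cells/well; compound added at various concentrations 24 h later.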

[9] = Cytotoxicity against human HIF1alpha and HIF2alpha deficit HCT116 cells assessed as reduction in cell viability measured after 48 hrs by MTT assay relative to parental HCT116 cells; assay type: functional; details: HCT-116, 48 h
Method in brief: (§2)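 Same isogenic HCT116 MTT set-up: cells in DMEM + 10% FBS at 37 °C, 5% CO2, 10,000 cells/well, dosed at graded concentrations after 24 h, MTT read 48 h post-treatment. Maximum efficacy in each knockout line expressed as percent of that in parental HCT116.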

[10] = Cytotoxicity against oncogenic KRAS knockout human HCT116 cells assessed as reduction in cell viability measured after 48 hrs by MTT assay; assay type: functional, cell-based; details: HCT-116, 48 h; method in brief: as §1
[11] = Cytotoxicity against human HIF1alpha and HIF2alpha deficit HCT116 cells assessed as reduction in cell viability measured after 48 hrs by MTT assay; assay type: functional, cell-based; details: HCT-116, 48 h; method in brief: as §1
[12] = Cytotoxicity against oncogenic KRAS knockout human HCT116 cells expressing wild type KRAS assessed as reduction in cell viability measured after 48 hrs by MTT assay relative to parental HCT116 cells; assay type: functional; details: HCT-116, 48 h; method in brief: as §2

Row | Structure (SMILES) | Emax [1] [%] | Ratio IC50 (HCT-116 [2]) | Ratio IC50 (HCT-116 [3]) | IC50 [4] [nM] | Emax [5] [%] | IC50 [6] [nM] | IC50 [7] [nM] | IC50 [8] [µM] | Emax [9] [%] | IC50 [10] [µM] | IC50 [11] [µM] | Emax [12] [%]
1 | CC[C@H](C)[C@@H]([C@@H](CC(=O)N1CCC[C@H]1[C@H](OC)[C@@H](C)C(=O)N[C@@H](Cc1ccccc1)c1nccs1)OC)N(C)C(=O)[C@@H](NC(=O)[C@H](C(C)C)N(C)C)C(C)C [DOLASTATIN-10] | 74 | >50 | >50 | 24 | 83 | 0.48 | 65 | – | – | – | – | –
2 | CCCCCCCC(=O)SCC/C=C/[C@@H]1CC(=O)NCc2nc(cs2)C2=N[C@@](C)(CS2)C(=O)N[C@@H](C(C)C)C(=O)O1 [LARGAZOLE] | 70 | – | – | 3.7 | 67 | 6.41 | 18 | – | – | – | – | –
3 | CC[C@H](C)[C@@H](C(=O)N1C(=O)C=C(OC)[C@@H]1Cc1ccccc1)N(C)C(=O)[C@H](C(C)C)N(C)C(=O)[C@@H](NC(=O)[C@H](C(C)C)N(C)C)C(C)C | – | – | – | – | – | – | – | 3.9 | 67 | 8.6 | 5.2 | 100
